Data published in ChEMBL document CHEMBL3045148, “nematicidal carboxylic acids and aldehydes from Melia azedarach fruits” (J Agric Food Chem, 2010).
Converted amounts (≈) assume the structure as drawn.

Legend:
Meloidogyne incognita [1] = experiment: Nematicidal activity against Meloidogyne incognita J2 (root-knot nematode) assessed as paralysis measured after 1 day at 28 degC; assay type: functional, organism-based; conditions: 24 h
Procedure, shortened: (§1)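 Freshly hatched (24 h) M. incognita J2 were taken from infested tomato roots. Each well held 25 J2 immersed in test solution, kept in the dark at 28 °C. Ethanol stocks were diluted in water with Tween-20 (final ethanol ≤1%, Tween-20 ≤0.3% v/v); water-soluble acids were made up in water. J2 were scored motile or paralyzed by inverted microscope and corrected for water-control paralysis (Schneider-Orelli). EC50 came from log-logistic regression; two experiments, six replicates each.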

Meloidogyne incognita [2] = experiment: Nematicidal activity against Meloidogyne incognita J2 (root-knot nematode) assessed as paralysis measured after 1 hr at 28 degC; assay type: functional, organism-based; procedure, shortened: as §1
Meloidogyne incognita [3] = experiment: Nematicidal activity against Meloidogyne incognita J2 (root-knot nematode) assessed as paralysis measured at 500 ug/mL by fumigant assay; assay type: functional
Procedure, shortened: (§2)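 Vapour-exposure microwell test with 24 h-old J2 from infested tomato roots, kept in the dark at 28 °C. Test solution went into one well and J2 in tap water into the four adjacent wells, with one dose per plate. Paralysis in the adjacent wells (120 J2 per replicate) was scored by microscope as motile or paralyzed and corrected for water-control paralysis (Schneider-Orelli). Two experiments, six replicates.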

Meloidogyne incognita [4] = experiment: Nematicidal activity against Meloidogyne incognita J2 (root-knot nematode) assessed as paralysis measured after 1 day at 28 degC by fumigant assay; assay type: functional, organism-based; conditions: 24 h; procedure, shortened: as §2

`CC(=O)O` [ACETIC ACID] gave an EC50 (Meloidogyne incognita [1]) of 38.3 µg/mL (≈ 638 µM) and an EC50 (Meloidogyne incognita [2]) of 64 µg/mL (≈ 1070 µM).

For `O=Cc1ccc(CO)o1` [AES-103], the EC50 (Meloidogyne incognita [1]) was 45.7 µg/mL (≈ 362 µM) and the EC50 (Meloidogyne incognita [2]) was greater than 100 µg/mL.

Work on `CCCC(=O)O` [BUTYRIC ACID] yielded an Activity (Meloidogyne incognita [3]) greater than 30 µg/mL, an EC50 (Meloidogyne incognita [1]) of 40.7 µg/mL (≈ 462 µM) and an EC50 (Meloidogyne incognita [2]) of 69.8 µg/mL (≈ 792 µM).

`CCCCCCCCCC(=O)O` [DECANOIC ACID] showed an EC50 (Meloidogyne incognita [1]) of 248 µg/mL (≈ 1440 µM) and an EC50 (Meloidogyne incognita [2]) of 354 µg/mL (≈ 2050 µM).

`CCOP(=O)(SC(C)CC)N1CCSC1=O` (stereo not given) [FOSTHIAZATE] was tested, and the EC50 (Meloidogyne incognita [1]) was 0.4 µg/mL (≈ 1.41 µM) and the EC50 (Meloidogyne incognita [2]) was 3.3 µg/mL (≈ 11.6 µM).

Compound `O=Cc1ccco1` [FURFURAL] has an EC50 (Meloidogyne incognita [1]) of 8.5 µg/mL (≈ 88.5 µM), an EC50 (Meloidogyne incognita [2]) of 11.4 µg/mL (≈ 119 µM) and an EC50 (Meloidogyne incognita [4]) of 24.1 µg/mL (≈ 251 µM).

Compound `OCc1ccco1` [FURFURYL ALCOHOL] has an EC50 (Meloidogyne incognita [1]) of 41.2 µg/mL (≈ 420 µM) and an EC50 (Meloidogyne incognita [2]) greater than 100 µg/mL.

Compound `CCCCCC(=O)O` [HEXANOATE] has an EC50 (Meloidogyne incognita [1]) of 41.1 µg/mL (≈ 354 µM) and an EC50 (Meloidogyne incognita [2]) of 88.7 µg/mL (≈ 764 µM).

`CCCCCCCCCCCCCCCC(=O)O` [PALMITIC ACID] showed an EC50 (Meloidogyne incognita [1]) greater than 500 µg/mL and an EC50 (Meloidogyne incognita [2]) greater than 500 µg/mL.
